Data published in ChEMBL document CHEMBL6096655, “Discovery of a novel, selective CK2 inhibitor class with an unusual basic scaffold” (Eur J Med Chem, 2025).

Assays:
786-0 = assay: Antiproliferative activity against human 786-0 cells assessed as inhibition of cell growth at 30 uM measured after 3 to 4 days by MTT assay relative to control; type: functional; settings: time 3-4 day
Summary of the method: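 786-O cells (RPMI, 10% FCS) seeded at 5000 per well and left overnight. Compound was added at a single 30 µM concentration in 1% FCS medium (DMSO max. 0.2%). Cells grew 3–4 days at 37 °C, 5% CO₂, with no medium change, and were read by MTT. Percent inhibition is the mean of duplicates that differed by ≤10%.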

U-937 = assay: Antiproliferative activity against human U-937 cells assessed as inhibition of cell growth measured after 3 to 4 days by MTT assay; type: functional; settings: time 3-4 day
Summary of the method: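 786-O or U937 cells grown in RPMI with 2 mM L-glutamine, 1% pen/strep and 10% FCS. Cells were seeded at 5000 per well and left overnight, then switched to 1% FCS medium containing compound or DMSO (max. 0.2% final). Growth ran 3–4 days at 37 °C in 5% CO₂ without medium change, followed by MTT read-out. GI50 is the mean ± SD of at least two independent experiments.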

[1] = molecular target: Aurora kinase B (Homo sapiens) (UniProt Q96GD4); assay: Inhibition of human recombinant AURKB at 2 uM by Eurofins kinase assay relative to control
[2] = molecular target: CDC7/DBF4 (Cell division cycle 7-related protein kinase/Activator of S phase kinase) (Homo sapiens) (UniProt Q9UBU7+O00311); assay: Inhibition of human recombinant GST tagged CDC7/DBF4 expressed in Baculovirus expression system at 2 uM by Eurofins kinase assay relative to control
[3] = molecular target: Serine/threonine-protein kinase Chk1 (Homo sapiens) (UniProt O14757); assay: Inhibition of human recombinant CHK1 at 2 uM by Eurofins kinase assay relative to control
[4] = molecular target: Dual specificity tyrosine-phosphorylation-regulated kinase 2 (Homo sapiens) (UniProt Q92630); assay: Inhibition of human DYRK2 at 2 uM by Eurofins kinase assay relative to control
[5] = system: Receptor-type tyrosine-protein kinase FLT3 (Homo sapiens), P36888 [D835Y]; assay: Inhibition of human recombinant his tagged FLT3 D835Y expressed in insect cells at 2 uM by Eurofins kinase assay relative to control
[6] = molecular target: Glycogen synthase kinase-3 beta (Homo sapiens) (UniProt P49841); assay: Inhibition of human recombinant GSK3B at 2 uM by Eurofins kinase assay relative to control
[7] = molecular target: Homeodomain-interacting protein kinase 1 (Homo sapiens) (UniProt Q86Z02); assay: Inhibition of human recombinant HIPK1 at 2 uM by Eurofins kinase assay relative to control
[8] = molecular target: Homeodomain-interacting protein kinase 3 (Homo sapiens) (UniProt Q9H422); assay: Inhibition of human recombinant HIPK3 at 2 uM by Eurofins kinase assay relative to control
[9] = system: Mast/stem cell growth factor receptor Kit (Homo sapiens), P10721 [D816H]; assay: Inhibition of human recombinant GST/His tagged KIT D816H mutant expressed in insect cells at 2 uM by Eurofins kinase assay relative to control
[10] = molecular target: Mitogen-activated protein kinase 8 (Homo sapiens) (UniProt P45983); assay: Inhibition of human recombinant MAPK8 at 2 uM by Eurofins kinase assay relative to control
[11] = molecular target: PAS domain-containing serine/threonine-protein kinase (Homo sapiens) (UniProt Q96RG2); assay: Inhibition of human recombinant PASK at 2 uM by Eurofins kinase assay relative to control
Homo sapiens = species: Homo sapiens; assay: Inhibition of human recombinant His-tagged PIK3CA/PIK3R1 at 2 uM by Eurofins kinase assay relative to control
[12] = molecular target: Serine/threonine-protein kinase pim-1 (Homo sapiens) (UniProt P11309); assay: Inhibition of human recombinant PIM1 at 2 uM by Eurofins kinase assay relative to control
[13] = molecular target: Proto-oncogene tyrosine-protein kinase Src (Homo sapiens) (UniProt P12931); assay: Inhibition of human recombinant SRC at 2 uM by Eurofins kinase assay relative to control
[14] = molecular target: Serine/threonine-protein kinase 17A (Homo sapiens) (UniProt Q9UEE5); assay: Inhibition of human STK17A at 2 uM by Eurofins kinase assay relative to control
[15] = molecular target: Serine/threonine-protein kinase TBK1 (Homo sapiens) (UniProt Q9UHD2); assay: Inhibition of human TBK1 at 2 uM by Eurofins kinase assay relative to control
[16] = Upregulation of PARP cleavage in human U-937 cells by measuring signal 1 at 15 uM measured after 48 hrs by immunoblot analysis; type: functional
Summary of the method: (§1)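 U937 cells exposed to compound or DMSO for 48 h, then lysed in Laemmli buffer. Lysates were run on 8–16% gradient SDS-PAGE, semi-dry blotted to PVDF and probed for PARP. Detection used IR-fluorescent secondary antibodies. The cleaved/uncleaved PARP signal ratio was obtained by densitometry. Results are representative of two independent experiments.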

[17] = Upregulation of PARP cleavage in human U-937 cells by measuring signal 1 at 30 uM measured after 48 hrs by immunoblot analysis; type: functional; summary of the method: as §1
[18] = Upregulation of PARP cleavage in human U-937 cells by measuring signal 2 at 10 uM measured after 48 hrs by immunoblot analysis; type: functional; summary of the method: as §1
[19] = molecular target: T1, Hsp90 co-chaperone Cdc37 (Homo sapiens) (UniProt Q16543); assay: Inhibition of CDC37 phosphorylation in human 786-O cells at 10 uM measured after 48 hrs by immunoblot analysis relative to control
T1 sequence (whole entry): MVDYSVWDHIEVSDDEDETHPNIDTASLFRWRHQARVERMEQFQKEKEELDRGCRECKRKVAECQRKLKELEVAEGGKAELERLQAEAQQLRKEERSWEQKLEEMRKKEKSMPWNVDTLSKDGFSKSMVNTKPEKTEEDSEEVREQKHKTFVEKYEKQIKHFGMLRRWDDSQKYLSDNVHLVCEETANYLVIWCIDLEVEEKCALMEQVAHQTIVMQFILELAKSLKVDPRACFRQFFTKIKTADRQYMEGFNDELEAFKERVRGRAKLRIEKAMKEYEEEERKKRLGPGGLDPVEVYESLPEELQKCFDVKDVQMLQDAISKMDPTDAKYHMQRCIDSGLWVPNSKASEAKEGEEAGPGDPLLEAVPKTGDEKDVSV

[20] = molecular target: Eukaryotic translation initiation factor 2 subunit 2 (Homo sapiens) (UniProt P20042); assay: Inhibition of eIF2beta phosphorylation in human 786-O cells at 6 uM measured after 48 hrs by immunoblot analysis relative to control
[21] = molecular target: Eukaryotic translation initiation factor 2 subunit 2 (Homo sapiens) (UniProt P20042); assay: Inhibition of eIF2beta phosphorylation in human 786-O cells at 8 uM measured after 48 hrs by immunoblot analysis relative to control
[22] = molecular target: Eukaryotic translation initiation factor 2 subunit 2 (Homo sapiens) (UniProt P20042); assay: Inhibition of eIF2beta phosphorylation in human 786-O cells at 10 uM measured after 48 hrs by immunoblot analysis relative to control

Chain of Eukaryotic translation initiation factor 2 subunit 2 (Homo sapiens) (P20042 whole entry): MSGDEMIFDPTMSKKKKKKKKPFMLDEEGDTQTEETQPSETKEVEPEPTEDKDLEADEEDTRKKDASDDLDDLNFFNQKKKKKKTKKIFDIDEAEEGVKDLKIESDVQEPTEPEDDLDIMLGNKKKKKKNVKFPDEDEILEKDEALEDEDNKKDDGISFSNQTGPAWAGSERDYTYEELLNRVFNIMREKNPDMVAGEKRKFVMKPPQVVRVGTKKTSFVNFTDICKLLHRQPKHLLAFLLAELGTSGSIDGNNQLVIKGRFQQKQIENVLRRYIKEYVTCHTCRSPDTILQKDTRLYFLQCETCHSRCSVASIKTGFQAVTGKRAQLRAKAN
Chain of Serine/threonine-protein kinase pim-1 (Homo sapiens) (P11309 whole entry, looked up): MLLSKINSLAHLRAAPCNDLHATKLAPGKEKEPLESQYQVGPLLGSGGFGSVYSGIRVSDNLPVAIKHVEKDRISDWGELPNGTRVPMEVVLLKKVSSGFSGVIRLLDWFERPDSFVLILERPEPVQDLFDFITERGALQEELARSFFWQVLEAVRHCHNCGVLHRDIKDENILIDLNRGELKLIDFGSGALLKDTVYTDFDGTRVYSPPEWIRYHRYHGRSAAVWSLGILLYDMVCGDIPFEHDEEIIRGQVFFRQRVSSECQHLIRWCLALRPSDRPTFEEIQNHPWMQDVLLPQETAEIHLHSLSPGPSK
Chain of Serine/threonine-protein kinase TBK1 (Homo sapiens) (Q9UHD2 whole entry): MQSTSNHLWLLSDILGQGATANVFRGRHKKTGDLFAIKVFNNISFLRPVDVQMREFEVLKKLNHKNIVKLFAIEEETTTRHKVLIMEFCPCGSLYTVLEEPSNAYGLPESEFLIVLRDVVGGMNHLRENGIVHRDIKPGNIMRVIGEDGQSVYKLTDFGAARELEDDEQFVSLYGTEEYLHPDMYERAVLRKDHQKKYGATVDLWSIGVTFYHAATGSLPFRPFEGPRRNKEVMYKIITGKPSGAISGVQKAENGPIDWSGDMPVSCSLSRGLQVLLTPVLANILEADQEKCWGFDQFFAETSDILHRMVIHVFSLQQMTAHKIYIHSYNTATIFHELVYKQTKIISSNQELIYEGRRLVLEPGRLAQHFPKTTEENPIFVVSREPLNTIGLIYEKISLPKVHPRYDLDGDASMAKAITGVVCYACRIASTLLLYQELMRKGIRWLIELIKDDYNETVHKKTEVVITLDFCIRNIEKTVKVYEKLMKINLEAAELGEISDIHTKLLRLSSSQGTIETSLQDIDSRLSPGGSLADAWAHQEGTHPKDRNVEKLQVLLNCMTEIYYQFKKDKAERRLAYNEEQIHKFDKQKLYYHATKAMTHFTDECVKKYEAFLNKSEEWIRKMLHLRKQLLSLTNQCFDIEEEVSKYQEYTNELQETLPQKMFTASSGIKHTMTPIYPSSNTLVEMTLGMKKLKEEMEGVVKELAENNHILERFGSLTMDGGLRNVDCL
Chain of Homeodomain-interacting protein kinase 1 (Homo sapiens) (Q86Z02 whole entry, looked up): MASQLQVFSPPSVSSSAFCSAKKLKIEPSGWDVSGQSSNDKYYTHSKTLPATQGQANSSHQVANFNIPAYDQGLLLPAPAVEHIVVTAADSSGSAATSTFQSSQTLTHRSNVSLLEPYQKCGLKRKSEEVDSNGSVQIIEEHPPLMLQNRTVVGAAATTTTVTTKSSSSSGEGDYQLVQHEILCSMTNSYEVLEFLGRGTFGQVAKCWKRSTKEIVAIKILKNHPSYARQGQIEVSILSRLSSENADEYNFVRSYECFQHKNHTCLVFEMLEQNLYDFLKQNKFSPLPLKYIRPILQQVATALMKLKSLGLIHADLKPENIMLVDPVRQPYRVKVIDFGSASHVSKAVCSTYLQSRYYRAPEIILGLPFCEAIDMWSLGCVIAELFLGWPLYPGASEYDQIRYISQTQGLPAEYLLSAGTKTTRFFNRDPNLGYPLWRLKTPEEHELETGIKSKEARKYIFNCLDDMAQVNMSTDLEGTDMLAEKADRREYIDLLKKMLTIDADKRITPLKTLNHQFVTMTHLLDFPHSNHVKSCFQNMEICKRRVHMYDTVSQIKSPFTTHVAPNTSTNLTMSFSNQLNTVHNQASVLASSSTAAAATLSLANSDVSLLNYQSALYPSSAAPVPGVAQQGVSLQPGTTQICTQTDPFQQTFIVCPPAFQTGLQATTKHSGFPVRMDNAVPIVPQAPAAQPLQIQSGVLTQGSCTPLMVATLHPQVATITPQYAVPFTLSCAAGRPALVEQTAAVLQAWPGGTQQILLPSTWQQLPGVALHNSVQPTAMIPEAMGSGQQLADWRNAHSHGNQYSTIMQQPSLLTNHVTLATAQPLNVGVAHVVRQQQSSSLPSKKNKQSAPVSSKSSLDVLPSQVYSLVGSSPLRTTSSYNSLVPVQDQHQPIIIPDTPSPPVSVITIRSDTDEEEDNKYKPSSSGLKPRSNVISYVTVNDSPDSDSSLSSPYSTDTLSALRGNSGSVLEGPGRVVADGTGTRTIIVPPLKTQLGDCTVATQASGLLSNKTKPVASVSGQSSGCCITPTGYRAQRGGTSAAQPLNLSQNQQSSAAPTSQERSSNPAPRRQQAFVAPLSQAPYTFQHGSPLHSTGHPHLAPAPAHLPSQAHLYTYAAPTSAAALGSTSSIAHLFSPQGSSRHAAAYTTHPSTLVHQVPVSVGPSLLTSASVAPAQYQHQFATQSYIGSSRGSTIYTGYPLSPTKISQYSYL
Chain of Glycogen synthase kinase-3 beta (Homo sapiens) (P49841 whole entry, looked up): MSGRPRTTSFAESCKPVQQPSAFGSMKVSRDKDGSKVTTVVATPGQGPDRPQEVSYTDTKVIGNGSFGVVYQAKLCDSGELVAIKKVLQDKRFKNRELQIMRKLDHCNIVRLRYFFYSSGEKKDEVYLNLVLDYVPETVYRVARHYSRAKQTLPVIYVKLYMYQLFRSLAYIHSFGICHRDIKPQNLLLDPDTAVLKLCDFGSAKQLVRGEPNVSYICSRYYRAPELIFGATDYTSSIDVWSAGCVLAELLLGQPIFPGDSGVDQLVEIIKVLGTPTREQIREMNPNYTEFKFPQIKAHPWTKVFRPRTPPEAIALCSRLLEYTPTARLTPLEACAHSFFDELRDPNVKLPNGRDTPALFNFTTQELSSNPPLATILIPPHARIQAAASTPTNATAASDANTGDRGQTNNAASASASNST
Chain of Serine/threonine-protein kinase Chk1 (Homo sapiens) (O14757 whole entry): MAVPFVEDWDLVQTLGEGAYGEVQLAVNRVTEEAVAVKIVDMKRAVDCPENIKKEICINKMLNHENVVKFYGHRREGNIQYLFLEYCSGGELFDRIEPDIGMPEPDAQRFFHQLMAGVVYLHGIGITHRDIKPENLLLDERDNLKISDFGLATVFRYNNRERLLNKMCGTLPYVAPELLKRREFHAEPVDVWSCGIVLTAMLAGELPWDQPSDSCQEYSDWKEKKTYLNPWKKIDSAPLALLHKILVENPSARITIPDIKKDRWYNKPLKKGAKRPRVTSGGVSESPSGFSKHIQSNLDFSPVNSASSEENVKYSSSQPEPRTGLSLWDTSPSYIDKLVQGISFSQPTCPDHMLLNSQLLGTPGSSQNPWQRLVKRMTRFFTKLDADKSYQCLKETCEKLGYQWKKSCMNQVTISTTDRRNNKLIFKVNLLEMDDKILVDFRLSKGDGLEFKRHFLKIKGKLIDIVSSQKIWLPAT
Chain of Mast/stem cell growth factor receptor Kit (Homo sapiens), P10721 [D816H] (P10721 whole entry D816H): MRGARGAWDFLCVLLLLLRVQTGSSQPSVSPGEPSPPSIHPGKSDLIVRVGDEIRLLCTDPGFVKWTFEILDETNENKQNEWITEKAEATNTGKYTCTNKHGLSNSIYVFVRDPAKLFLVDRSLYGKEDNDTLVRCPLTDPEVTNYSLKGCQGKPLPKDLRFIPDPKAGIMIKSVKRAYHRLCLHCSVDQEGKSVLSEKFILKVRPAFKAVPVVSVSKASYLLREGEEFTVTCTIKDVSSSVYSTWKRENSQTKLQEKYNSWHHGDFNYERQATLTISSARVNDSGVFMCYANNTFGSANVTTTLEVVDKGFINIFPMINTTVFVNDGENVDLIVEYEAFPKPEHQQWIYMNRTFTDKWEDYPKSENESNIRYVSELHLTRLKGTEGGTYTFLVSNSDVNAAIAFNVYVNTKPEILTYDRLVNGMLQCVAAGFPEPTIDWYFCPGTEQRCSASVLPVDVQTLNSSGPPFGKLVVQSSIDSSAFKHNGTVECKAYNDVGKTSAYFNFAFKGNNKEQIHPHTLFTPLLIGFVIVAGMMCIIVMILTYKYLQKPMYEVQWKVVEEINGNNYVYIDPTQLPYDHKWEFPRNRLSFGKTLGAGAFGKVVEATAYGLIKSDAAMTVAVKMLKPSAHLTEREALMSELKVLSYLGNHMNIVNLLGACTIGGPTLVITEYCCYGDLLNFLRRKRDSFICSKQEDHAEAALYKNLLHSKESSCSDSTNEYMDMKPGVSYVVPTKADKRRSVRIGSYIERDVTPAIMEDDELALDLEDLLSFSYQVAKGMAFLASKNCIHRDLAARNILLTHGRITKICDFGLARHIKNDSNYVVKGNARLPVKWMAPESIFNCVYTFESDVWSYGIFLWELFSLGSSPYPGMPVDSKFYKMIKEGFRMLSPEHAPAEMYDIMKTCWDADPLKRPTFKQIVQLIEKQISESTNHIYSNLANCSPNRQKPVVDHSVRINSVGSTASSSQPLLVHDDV
Chain of Aurora kinase B (Homo sapiens) (Q96GD4 whole entry): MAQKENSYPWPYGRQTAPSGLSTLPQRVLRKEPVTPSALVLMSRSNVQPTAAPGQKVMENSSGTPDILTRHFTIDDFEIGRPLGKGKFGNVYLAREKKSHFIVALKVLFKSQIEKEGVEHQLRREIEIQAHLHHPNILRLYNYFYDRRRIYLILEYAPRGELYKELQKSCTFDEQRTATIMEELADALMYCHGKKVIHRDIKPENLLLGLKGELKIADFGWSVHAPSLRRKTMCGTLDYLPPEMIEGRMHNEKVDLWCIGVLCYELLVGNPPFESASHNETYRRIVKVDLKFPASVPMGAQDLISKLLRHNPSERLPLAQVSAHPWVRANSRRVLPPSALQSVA

Compound: Clc1ccc(N2CCN(c3ncnc4sc5c(c34)CCNC5)CC2)cc1.O=C(O)C(F)(F)F
- inhibition at 30 µM (786-0): 102%
- GI50 (U-937): 7.5 µM
- inhibition [1]: 4%
- inhibition [2]: 0%
- inhibition [3]: 16%
- inhibition [4]: 9%
- inhibition [5]: 11%
- inhibition [6]: 0%
- inhibition [7]: 5%
- inhibition [8]: 9%
- inhibition [9]: 4%
- inhibition [10]: 18%
- inhibition [11]: 0%
- inhibition (Homo sapiens): 0%
- inhibition [12]: 0%
- inhibition [13]: 6%
- inhibition [14]: 0%
- inhibition [15]: 4%
- Activity [16]: 96%
- Activity [17]: 98%
- Activity [18]: 38%
- inhibition [19]: 12%
- inhibition [20]: 0%
- inhibition [21]: 32%
- inhibition [22]: 83%
